Assay outcomes as filed in PubChem BioAssay.
L major viab – inhibitors of Leishmania major promastigote growth | Leishmania major promastigotes, resazurin fluorescence viability | inhibition, % at 10 µM | 9% of 200,000 active | AID 1063; in the data active = inhibition above about 50%;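 also: promastigotes grown with compound for 44 hours at 28 °C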
b-catenin transl – beta-catenin nuclear translocation modulation; HeLa beta-catenin nuclear translocation, immunofluorescence imaging; nuclear translocation activity, % at 5 µM; 0.3% of 190,000 active; AID 1665;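 active = nuclear translocation activity above 50% at 5 µM, with a well cell count of 50 or more; inconclusive = wells under 50 cells across six images, flagged as toxic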;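 also: per-cell ratio of nuclear to cytoplasmic median beta-catenin stain intensity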
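assay system = human HeLa cells, endogenous beta-catenin | times = compound treatment 24 h, 37°C, 5% CO2 | detection = Anti-beta-catenin immunofluorescence on PFA-fixed, Triton-permeabilized cells, DAPI nuclei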
MT stabilize HCS – microtubule stabilization, imaging screen. HeLa tubulin immunostaining HCS, 24 h; share of cells brighter than vehicle mean+2SD. % tubulin-high responders, % at 10 µM. 0.83% of 200,000 active;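 active = plate Z-score above 3 for both tubulin-high and condensed-nucleus cell shares, with cell loss under 80%, at 10 µM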;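 also: anti alpha tubulin signal scored within the nucleus-defined area of each cell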
Dynein cargo inh – blocks dynein driven cargo transport along microtubules. 3617.4 mouse cells, GR-EGFP nuclear translocation imaging; test concentration mostly 20 µM; stimulated with dexamethasone, 1 µM; stronger effect = lower value. z-score, hits read low. 0.47% of 220,000 active. AID 1381;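 active = plate z-score of nuclear minus cytoplasmic receptor signal below a set negative limit, without overly bright fluorescence or cell loss, cut at about -3.5 in these data, passing the limit was not always enough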;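 also: z-score of nuclear minus cytoplasmic ring GR-EGFP intensity difference per well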
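Also added: dexamethasone, 1.0 µM final. Medium: tet-free, stripped-serum medium. Detection: fixed, Hoechst-stained cells imaged at 10x for EGFP. Read-out: nuclear-to-cytoplasmic GR-EGFP distribution per well. Times: induction 48 h, compound 1 h, agonist 30 min.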
HSV augment – increases HSV replication in cells; HSV replication augmentation in cells, fold increase; 0.005% of 220,000 active; maximum fold increase; in the data active = maximum fold increase above about 1.5; inconclusive = no clear call, values can overlap the other calls; tested in PC3 cells
Numbers stand for hits; – = inactive; ? = inconclusive; · = no result given. Hits are enriched below; roughly 8.9% of the tested compounds scored in any of these assays.

SMILES	L major viab	b-catenin transl	MT stabilize HCS	Dynein cargo inh	HSV augment
CCCCNC(=O)CNC(=S)N(Cc1ccccc1)Cc1cccnc1	–	–	–	–	–
COC(=O)CSC1=C(C#N)C(c2ccsc2)CC(=O)N1 (stereo not given)	–	–	44.8	–	–
COC(=O)N/N=C/c1cn(Cc2ccc(Cl)cc2Cl)c2ccccc12	–	–	–	–	–
CN(CC(=O)Nc1nc2ccccc2s1)S(=O)(=O)c1ccc(Cl)cc1	87.8	·	–	–	–
O=C(C1CCCN(S(=O)(=O)c2cccc3nsnc23)C1)N1CCc2ccccc21 (stereo not given)	–	–	–	–	·
O=C(c1ccc2c(c1)N(Cc1ccccc1F)C(=O)c1ccccc1S2)N1CCOCC1	·	–	·	–	–
O=C(NC1=C(Nc2ccc(F)cc2)C(=O)c2ccccc2C1=O)c1ccc(Cl)cc1	95.9	–	–	–	–
Cc1cc(Cl)c(S(=O)(=O)Nc2ccon2)cc1OCC(=O)NC1CCCCC1	–	–	–	–	–
Cc1ccc2nc(N(CCCN(C)C)C(=O)c3cc4ccccc4oc3=O)sc2c1	67.2	·	–	–	–
CCOc1ccc(-c2nnc(Nc3ccc(OC)c(C(=O)N4CCCCC4)c3)c3ccccc23)cc1	61.1	–	–	–	–
COc1ccc(-c2nn(-c3ccccc3)cc2/C=C/C(=O)OCC(=O)Nc2cccc(C#N)c2)cc1	–	–	–	–	–
COc1ccc([N+](=O)[O-])cc1/C=N/NC(=O)CNC(=O)c1cccc(F)c1	97.9	–	–	–	–
COCCCN1C(=O)c2[nH]nc(-c3ccccc3O)c2C1c1ccc(Cl)cc1 (stereo not given)	66	–	44	–	–
COc1ccccc1NC(=O)N(Cc1ccco1)Cc1cc2cc(C)cc(C)c2[nH]c1=O	63.1	–	26.0	–	–
COc1ccc(C(O)c2coc3ccc(O)c(CN(C)C)c23)cc1 (stereo not given)	100	–	–	–	–
CNC(=O)c1cc(C(=O)c2ccc(C(F)(F)F)cc2F)c[nH]1	–	–	–	–	–
Cc1ccc(CSc2nc3ccccc3cc2C=O)cc1	96.3	–	21.4	–	–
Cc1cccnc1Nc1nc(-c2ccc(O)cc2)cs1	99	–	–	–	–
O=C(NCC(c1cccnc1)N1CCN(c2ccc(F)cc2)CC1)c1cccc(Cl)c1 (stereo not given)	96	–	–	–	–
CC1Cc2ccccc2N1C1=CC(=O)CCC1 (stereo not given)	97.7	–	–	–	–
O=C(CSc1nc2ccccc2c(=O)n1-c1ccc(Cl)cc1)N/N=C/C=C/c1ccccc1[N+](=O)[O-]	–	–	–	–	–
O=C(N/N=C\c1ccc(-c2ccccc2[N+](=O)[O-])o1)C1COc2ccccc2O1 (stereo not given)	51.6	–	–	–	–
CC(=O)N1N=C(c2cccs2)CC1c1cccs1 (stereo not given)	–	–	–	–	–
CCN(CC)CCCNC(=O)c1cc2nc3c(c(C(F)(F)F)n2n1)CCc1ccccc1-3	96	–	–	–	–
CC(C)c1ccc2[nH]c(O)c(N=NC(=O)c3cccc(S(=O)(=O)Nc4ccc(Cl)cc4)c3)c2c1	–	–	–	–	–
SMILES	L major viab	b-catenin transl	MT stabilize HCS	Dynein cargo inh	HSV augment
c1ccc(CCn2nnnc2C(c2cccs2)N2CCN(Cc3ccc4c(c3)OCO4)CC2)cc1 (stereo not given)	79.9	–	–	–	–
CCCC(=O)Nc1nnc(SCC)s1	70	–	–	–	–
O=C(NCc1ccco1)/C(=C\c1cccnc1)NC(=O)c1ccccc1F	52.6	–	–	–	–
COCc1ccc(O)c2ncccc12	100	·	–	–	–
CCOC(=O)c1[nH]c(C)c(C(=O)NCc2ccc(C)cc2)c1C	–	·	–	–	–
Cc1ccc(NC(=S)N(CCCN2CCN(C)CC2)Cc2cccs2)cc1C	–	–	–	–	–
COc1ccccc1N(C)S(=O)(=O)c1ccc(C(=O)NCC(C)C)cc1	93	–	–	–	–
CCOc1ccc(NC(=O)COC(=O)CCS(=O)(=O)c2ccc(C)cc2)cc1	–	–	–	–	–
COc1ccc(S(=O)(=O)NC(C)C(=O)Nc2cccc(C(C)=O)c2)cc1 (stereo not given)	–	·	–	–	–
COCCOC(=O)c1[nH]c2c(c1C)C(=O)CC(c1ccccc1)C2 (stereo not given)	–	95	25	–	·
CC(C)c1ccc(/C=C/C(=O)Nc2ccc(CN3CCOCC3)cc2)cc1	·	–	·	–	–
CCC(C)NC(=O)COC(=O)Cc1sc(N)nc1-c1ccc(C)cc1 (stereo not given)	–	–	–	–	–
CN1CCc2c(n(CC(O)CNCc3ccccc3)c3ccccc23)C1=O (stereo not given)	–	–	–	–	–
O=C(N/N=C1/C(=O)c2cccc3cccc1c23)c1ccc(Cl)cc1	57.2	–	–	–	–
c1ccc(COc2ccc(OCCCN3CCCC3)cc2)cc1	99.8	–	–	–	–
Cc1ccc(-n2nc3c(c2NC(=O)/C=C\c2ccc4c(c2)OCO4)CSC3)cc1	93	–	–	–	·
CCC(C)c1ccccc1NC(=O)COC(=O)c1ccc2[nH]c3c(c2c1)CCCC3 (stereo not given)	–	–	13	–	–
CN(C)c1nc(N)nc(CSc2nc3cc(Cl)ccc3o2)n1	–	–	–	–	–
Cn1c(N2CCOCC2)c(/C=N/OC(=O)c2cccnc2Cl)c2ccccc21	100	–	–	–	–
O=C(CSc1nc(O)cc(=O)n1-c1ccccc1)NC1CCCCC1	–	–	–	–	–
O=c1[nH]c(N2CCc3ccccc3C2)nc2c1CCC2	–	–	–	–	–
COc1cc(CNc2ncn[nH]2)ccc1OCC(=O)NC(C)(C)C	–	–	–	–	–
CCOc1cc(/C=C/c2cc(C(=O)O)c3ccccc3n2)ccc1OC	–	–	–	–	–
O=C(CSc1nnc(CNC(=O)c2cccs2)o1)NCCc1ccccc1	–	–	–	–	–
Cc1ccc2nc(SCC(=O)Nc3ccccc3N3CCOCC3)c(C#N)cc2c1	–	–	46.3	–	·
SMILES	L major viab	b-catenin transl	MT stabilize HCS	Dynein cargo inh	HSV augment
O=C(Nc1ccc2c(c1)OCO2)c1ccc2nc[nH]c2c1	–	–	–	–	–
Cc1cc(Cl)n2ncc(-c3ccccc3)c2n1	·	–	·	–	–
C=C(C(=O)c1ccccc1)C(C)CC(=O)c1ccccc1 (stereo not given)	86	–	–	–	–
Cn1cc(C(=O)c2ccc(Cl)cc2Cl)cc1C(=O)O	–	–	–	–	·
CC(=O)c1nc2ccccc2n1S(=O)(=O)c1ccc(Cl)cc1	–	–	–	–	–
C[C@@H]1C[C@@H]2OC(=O)[C@]3(C)[C@H]2[C@@H](OC3(C)O)[C@]2(C)C(=O)C=C[C@H]12 (stereo not given in full)	·	–	·	–	–
Cc1ccc(-n2[nH]c(C)c(C=Nc3ccc(S(=O)(=O)Nc4nccs4)cc3)c2=O)cc1	–	·	–	–	–
Cc1nc2ccc(NC(=O)c3cccc(S(=O)(=O)N(C)c4ccccc4)c3)cc2s1	99	–	–	–	–
COc1ccc(C2C(C(=O)OC3CCCCC3)=C(C)Nc3nnnn32)c(OC)c1OC (stereo not given)	91.4	–	–	–	–
COc1cc2c(cc1OC)C(C(=O)N(C)Cc1ccccc1)C(c1cccnc1)N(C)C2=O (stereo not given)	–	–	–	–	–
